From ChEMBL document CHEMBL3044706, “Lignans and neolignans from Brassica fruticulosa: effects on seed germination and plant growth” (2003) come the findings set out here.

Experiment [1] relates to Solanum lycopersicum. The experiment can be described thus: Effect on seed germination in Solanum lycopersicum (tomato) at 10^-4 to 10^-9 M after 5 days relative to control. Format: functional, organism-based. In outline: (§1)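 Seeds (cress 3 days, tomato 5 days, onion 7 days), 25 per 90 mm Petri dish on one Whatman No. 1 filter paper, with 5 mL test solution in 10 mM MES pH 6 (10^-4 M, diluted to 10^-9 M). Dishes were sealed and kept at 25 °C in the dark. Germination was scored daily, then root/shoot lengths were taken after freezing at -20 °C. Four replicates, expressed as % difference from control, with t-test.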

In experiment [2] the test system is Lepidium sativum. As to the kind of experiment: Effect on root elongation in Lepidium sativum at 10^-4 to 10^-9 M after 3 days relative to control. The class given is functional, organism-based. The gist of the method:
as §1

Experiment [3] relates to Solanum lycopersicum. As to the kind of experiment: Stimulation of shoot elongation in Solanum lycopersicum (tomato) at 10^-4 to 10^-9 M after 5 days relative to control. Format: functional, organism-based. The gist of the method:
as §1

In experiment [4] the test system is Allium cepa. The experiment can be described thus: Effect on seed germination in Allium cepa (onion) at 10^-4 to 10^-9 M after 7 days relative to control. Format: functional, organism-based. In outline: as §1
For experiment [5], the system named is Solanum lycopersicum. As to the kind of experiment: Effect on root elongation in Solanum lycopersicum (tomato) at 10^-4 to 10^-9 M after 5 days relative to control. Format: functional, organism-based. In outline: as §1
In experiment [6] the test system is Lactuca sativa. As to the kind of experiment: Effect on root elongation in Lactuca sativa (lettuce) at 10^-4 to 10^-9 M after 5 days relative to control. Format: functional, organism-based. In outline:
(§2)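 Lettuce seeds, 25 per 50 mm Petri dish on one Whatman No. 1 filter paper, with 2.5 mL test solution in 10 mM MES pH 6 (10^-4 M, diluted to 10^-9 M). Dishes were Parafilm-sealed and kept at 25 °C in the dark. Germination was scored daily for 5 days, then root/shoot lengths were measured on plants frozen at -20 °C. Four replicates, expressed as % difference from parallel control, with Student's t-test.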

For experiment [7], the system named is Allium cepa. The experiment can be described thus: Stimulation of root elongation in Allium cepa (onion) at 10^-4 to 10^-9 M after 7 days relative to control. Format: functional, organism-based. The gist of the method: as §1
For experiment [8], the system named is Lactuca sativa. As to the kind of experiment: Stimulation of shoot elongation in Lactuca sativa (lettuce) at 10^-4 to 10^-9 M after 5 days relative to control. The class given is functional, organism-based. The gist of the method: as §2
Experiment [9] deals with Allium cepa. As to the kind of experiment: Stimulation of shoot elongation in Allium cepa (onion) at 10^-4 to 10^-9 M after 7 days relative to control. Format: functional, organism-based. The gist of the method:
as §1

The subject of experiment [10] is Lactuca sativa. The experiment can be described thus: Inhibition of seed germination in Lactuca sativa (lettuce) at 10^-9 M after 5 days relative to control. Format: functional. The conditions noted are these: 120 h. In outline:
as §2

Experiment [11] deals with Lepidium sativum. The experiment can be described thus: Effect on seed germination in Lepidium sativum at 10^-4 to 10^-9 M after 3 days relative to control. Format: functional, organism-based. In outline: as §1
Experiment [12] has as its system Allium cepa. As to the kind of experiment: Inhibition of shoot elongation in Allium cepa (onion) at 10^-4 to 10^-9 M after 7 days relative to control. The class given is functional, organism-based. The gist of the method: as §1
Experiment [13] deals with Lactuca sativa. The experiment can be described thus: Inhibition of shoot elongation in Lactuca sativa (lettuce) at 10^-4 to 10^-9 M after 5 days relative to control. The class given is functional, organism-based. The gist of the method: as §2
Experiment [14] deals with Solanum lycopersicum. As to the kind of experiment: Inhibition of shoot elongation in Solanum lycopersicum (tomato) at 10^-4 to 10^-9 M after 5 days relative to control. Format: functional, organism-based. The gist of the method:
as §1

Experiment [15] relates to Lepidium sativum. As to the kind of experiment: Inhibition of shoot elongation in Lepidium sativum at 10^-4 to 10^-9 M after 3 days relative to control. The class given is functional. In outline: as §1
The test system of experiment [16] is Lactuca sativa. As to the kind of experiment: Inhibition of seed germination in Lactuca sativa (lettuce) at 10^-4 to 10^-9 M after 5 days relative to control. Format: functional. In outline:
as §2

What is called inhibition is the relative decrease from the control value, in per cent.

The source made the active and inactive calls. No cut-off for these calls is given here.

Consider `COc1cc([C@@H]2c3cc(O)c(OC)cc3C[C@H](CO)[C@H]2CO)ccc1O` [(-)-ISOLARICIRESINOL], for which the result in the experiment with Solanum lycopersicum [1], in the experiment with Lepidium sativum [2], in the experiment with Allium cepa [4], in the experiment on Solanum lycopersicum [5], in the experiment on Lactuca sativa [6] and in the experiment with Allium cepa [7] was inactive. In addition, the result with Lepidium sativum [11] was inactive. The outcome with Solanum lycopersicum [3], in the experiment on Lactuca sativa [8] and with Allium cepa [9] was Active. Further, 0.001 µM produced 50% inhibition with Lactuca sativa [10]. In addition, the inhibition entry in the experiment with Allium cepa [12], with Lactuca sativa [13], in the experiment with Solanum lycopersicum [14] and with Lactuca sativa [16] was “Active” in each case. In addition, in the experiment on Lepidium sativum [15], the “inhibition (INH)” value was determined as 30%.
